ChEMBL document CHEMBL1142874, “Design and synthesis of anticonvulsants from a combined phthalimide-GABA-anilide and hydrazone pharmacophore” (Eur J Med Chem, 2007)
Activity calls are given as the source filed them. The rule behind the calls is not given here.

Key:
Mus musculus [1] = experiment: Anticonvulsant activity in Albino CF1 mouse upto 300 mg/kg, ip in maximal electroshock seizure test; format: functional, organism-based; design: dose 300 mg/kg
Summary of the method: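 Mice dosed i.p. (0.01 mL/g) at 30, 100 and 300 mg/kg. Electroshock challenge run 30 min and 4 h after dosing.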

Mus musculus [2] = experiment: Anticonvulsant activity against subcutaneous strychnine-induced seizure in Albino CF1 mouse at 300 mg/kg, ip after 0.5 hrs; format: functional, organism-based; design: dose 300 mg/kg
Summary of the method: (§1)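 Test compounds given i.p. to mice at 0.01 mL/g, at 30, 100 or 300 mg/kg. The seizure challenge followed at 0.5 h and at 4 h after dosing. The value recorded is the lowest dose that protected half or more of the mice. Where no activity was seen, the maximum dose given was 300 mg/kg.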

Mus musculus [3] = experiment: Anticonvulsant activity against subcutaneous pentylenetetrazole-induced seizure in Albino CF1 mouse at 300 mg/kg, ip after 0.5 hrs; format: functional, organism-based; design: dose 300 mg/kg; summary of the method: as §1
Mus musculus [4] = experiment: Neurotoxicity in Albino CF1 mouse at 300 mg/kg, ip after 4 hrs by Rotarod test; format: toxicity, organism-based; design: dose 300 mg/kg, route intraperitoneal; conditions: in vivo
Summary of the method: (§2)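 Rotarod test in mice pre-trained to stay on the rod for two consecutive 90 s trials. Compounds given i.p. at 30, 100 or 300 mg/kg, with testing at 0.5 h and 4 h. Deficit was scored as failure to keep balance on the rod for 1 min in each of three trials. The value recorded is the lowest dose affecting half or more of the mice.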

Mus musculus [5] = experiment: Anticonvulsant activity against intraperitoneal picrotoxin-induced seizure in Albino CF1 mouse at 300 mg/kg, ip after 0.5 hrs; format: functional, organism-based; design: dose 300 mg/kg
Summary of the method: (§3)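 Mice received the test compound by intraperitoneal injection at 30, 100 or 300 mg/kg. They were then challenged with intraperitoneal picrotoxin and scored for anticonvulsant protection 0.5 h or 4 h after dosing. The value recorded is the lowest dose that protected half or more of the mice. A dash means no activity up to 300 mg/kg.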

Mus musculus [6] = experiment: Anticonvulsant activity against intraperitoneal picrotoxin-induced seizure in Albino CF1 mouse at 300 mg/kg, ip after 4 hrs; format: functional, organism-based; design: dose 300 mg/kg; summary of the method: as §3
Mus musculus [7] = experiment: Anticonvulsant activity against subcutaneous strychnine-induced seizure in Albino CF1 mouse at 300 mg/kg, ip after 4 hrs; format: functional, organism-based; design: dose 300 mg/kg; summary of the method: as §1
Mus musculus [8] = experiment: Neurotoxicity in Albino CF1 mouse at 300 mg/kg, ip after 0.5 hrs by Rotarod test; format: toxicity, organism-based; design: dose 300 mg/kg, route intraperitoneal; conditions: in vivo; summary of the method: as §2
Mus musculus [9] = experiment: Anticonvulsant activity against subcutaneous pentylenetetrazole-induced seizure in Albino CF1 mouse at 300 mg/kg, ip after 4 hrs; format: functional, organism-based; design: dose 300 mg/kg; summary of the method: as §1
Mus musculus [10] = experiment: Anticonvulsant activity against subcutaneous strychnine-induced seizure in Albino CF1 mouse at 100 mg/kg, ip after 0.5 hrs; format: functional, organism-based; design: dose 100 mg/kg; summary of the method: as §1
Mus musculus [11] = experiment: Anticonvulsant activity against intraperitoneal picrotoxin-induced seizure in Albino CF1 mouse at 100 mg/kg, ip after 0.5 hrs; format: functional, organism-based; design: dose 100 mg/kg; summary of the method: as §3
Mus musculus [12] = experiment: Neurotoxicity in Albino CF1 mouse at 100 mg/kg, ip after 4 hrs by Rotarod test; format: toxicity, organism-based; design: dose 100 mg/kg, route intraperitoneal; conditions: in vivo; summary of the method: as §2
Mus musculus [13] = experiment: Neurotoxicity in Albino CF1 mouse at 100 mg/kg, ip after 0.5 hrs by Rotarod test; format: toxicity, organism-based; design: dose 100 mg/kg, route intraperitoneal; conditions: in vivo; summary of the method: as §2
Mus musculus [14] = experiment: Anticonvulsant activity against subcutaneous pentylenetetrazole-induced seizure in Albino CF1 mouse at 30 mg/kg, ip after 4 hrs; format: functional, organism-based; design: dose 30 mg/kg; summary of the method: as §1
Mus musculus [15] = experiment: Anticonvulsant activity against subcutaneous strychnine-induced seizure in Albino CF1 mouse at 100 mg/kg, ip after 4 hrs; format: functional, organism-based; design: dose 100 mg/kg; summary of the method: as §1
Mus musculus [16] = experiment: Anticonvulsant activity against intraperitoneal picrotoxin-induced seizure in Albino CF1 mouse at 100 mg/kg, ip after 4 hrs; format: functional, organism-based; design: dose 100 mg/kg; summary of the method: as §3

| SMILES | Activity (Mus musculus [1]) | Activity (Mus musculus [2]) | Activity (Mus musculus [3]) | Activity (Mus musculus [4]) | Activity (Mus musculus [5]) | Activity (Mus musculus [6]) | Activity (Mus musculus [7]) | Activity (Mus musculus [8]) | Activity (Mus musculus [9]) | Activity (Mus musculus [10]) | Activity (Mus musculus [11]) | Activity (Mus musculus [12]) | Activity (Mus musculus [13]) | Activity (Mus musculus [14]) | Activity (Mus musculus [15]) | Activity (Mus musculus [16]) |
| --- | --- | --- | --- | --- | --- | --- | --- | --- | --- | --- | --- | --- | --- | --- | --- | --- |
| O=C(CCCN1C(=O)c2ccccc2C1=O)Nc1cccc(F)c1 | inactive | Active | inactive | Not Active | Active | Active | Active | Active | inactive |  |  |  |  |  |  |  |
| C/C(=N/NC(=O)CCCN1C(=O)c2ccccc2C1=O)c1ccc(O)cc1 | inactive |  | inactive | Not Active |  | inactive | inactive | Not Active | inactive | Active | Active |  |  |  |  |  |
| O=C(CCCN1C(=O)c2ccccc2C1=O)Nc1ccccc1Br | inactive | inactive | inactive | Not Active |  | Active | inactive | Not Active | inactive |  | Active |  |  |  |  |  |
| CCC1(C)CC(=O)NC1=O (stereo not given) [ETHOSUXIMIDE] | inactive | inactive | Active | Not Active | inactive | inactive | inactive | Not Active | inactive |  |  |  |  |  |  |  |
| CC/C(C)=N/NC(=O)CCCN1C(=O)c2ccccc2C1=O | inactive | inactive | inactive | Not Active | Active | inactive | inactive | Not Active | inactive |  |  |  |  |  |  |  |
| O=C1NC(=O)C(c2ccccc2)(c2ccccc2)N1 [PHENYTOIN] | inactive | inactive | inactive |  | inactive | inactive | inactive |  | inactive |  |  | Active | Active |  |  |  |
| Cc1ccc(NC(=O)CCCN2C(=O)c3ccccc3C2=O)c(C)c1 | inactive | inactive | inactive | Active | Active | inactive | inactive | Active |  |  |  |  |  | Active |  |  |
| C/C(=N/NC(=O)CCCN1C(=O)c2ccccc2C1=O)c1ccccc1O | inactive |  | inactive | Not Active |  | Active |  | Not Active | inactive | Active | Active |  |  |  | Active |  |
| O=C(CCCN1C(=O)c2ccccc2C1=O)Nc1ccccc1C(F)(F)F | inactive | Active | inactive | Active | Active | inactive | inactive | Not Active | inactive |  |  |  |  |  |  |  |
| C/C(=N/NC(=O)CCCN1C(=O)c2ccccc2C1=O)c1ccccc1 | inactive |  | inactive | Not Active |  |  |  | Not Active | inactive | Active | Active |  |  |  | Active | Active |
| Cc1ccc(C)c(NC(=O)CCCN2C(=O)c3ccccc3C2=O)c1 | inactive | Active | inactive | Active | Active | inactive | Active |  | inactive |  |  |  | Active |  |  |  |
| O=C(CCCN1C(=O)c2ccccc2C1=O)NN=C(c1ccccc1)c1ccccc1 | inactive | inactive | inactive | Not Active | Active | inactive | inactive | Not Active | inactive |  |  |  |  |  |  |  |
| O=C(CCCN1C(=O)c2ccccc2C1=O)N/N=C\c1ccccc1O | inactive | inactive | inactive | Not Active | Active | inactive | inactive | Not Active | inactive |  |  |  |  |  |  |  |
| O=C(CCCN1C(=O)c2ccccc2C1=O)N/N=C\c1ccccc1 | inactive |  | inactive | Not Active |  |  |  | Not Active | inactive | Active | Active |  |  |  | Active | Active |
| O=C(CCCN1C(=O)c2ccccc2C1=O)N/N=C\c1ccc([N+](=O)[O-])cc1 | inactive | inactive | inactive | Not Active | inactive | inactive | inactive | Not Active | inactive |  |  |  |  |  |  |  |
| C/C(=N/NC(=O)CCCN1C(=O)c2ccccc2C1=O)c1ccc([N+](=O)[O-])cc1 | inactive |  | inactive | Not Active | Active | inactive | inactive | Active | inactive | Active |  |  |  |  |  |  |
| O=C(CCCN1C(=O)c2ccccc2C1=O)N/N=C\c1cccc([N+](=O)[O-])c1 | inactive | inactive | Active | Not Active | Active | inactive | inactive | Not Active | inactive |  |  |  |  |  |  |  |
| C/C(=N/NC(=O)CCCN1C(=O)c2ccccc2C1=O)c1cccc(N)c1 | inactive | inactive | inactive | Not Active | inactive | inactive | inactive | Not Active | inactive |  |  |  |  |  |  |  |
| COc1cc(/C=N\NC(=O)CCCN2C(=O)c3ccccc3C2=O)ccc1O | inactive | inactive | inactive | Not Active | Active | inactive | inactive | Not Active | inactive |  |  |  |  |  |  |  |
| Cc1ccc(NC(=O)CCCN2C(=O)c3ccccc3C2=O)cc1 | inactive | Active | inactive | Active | Active | inactive | inactive | Not Active | inactive |  |  |  |  |  |  |  |
